The list is not random: actives were taken first. Their share in the collection is about 2.6%.
MC4R ag barr: MC4R agonists recruiting beta-arrestin, primary screen, cell-based, luminescence, agonist arm of biased-ligand search; activation, % at 8.9 µM; Melanocortin receptor 4 (Homo sapiens), P32245; U2OS MC4R beta-arrestin complementation; percent of melanotan II response, DMSO zero; actives 0.98% (n = 360,000); AID 540308, 2011;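 active means activation above a per-plate cutoff, the mean activation of sample wells on that plate plus 3 SD, cut at about 8% in these data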
ABCB6 inh 2: ABCB6 transporter inhibitors, primary screen, K562-ABCB6 cells, flow cytometry, MLPCN library. ATP-binding cassette sub-family B member 6 (Homo sapiens), Q9NP58. K562-ABCB6 porphyrin accumulation, 1 h; hits give low values. fluorescence ratio to DMSO, % at 10 µM. actives 0.19% (n = 360,000). AID 602162, 2011;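 active means fluorescence ratio to DMSO below 75%, the collection mean minus 3 SD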;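 further: signal is porphyrin accumulated inside mitochondria; lower ratio means ABCB6 inhibition with less porphyrin fluorescence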
Target sequence (Q9NP58 whole entry, looked up): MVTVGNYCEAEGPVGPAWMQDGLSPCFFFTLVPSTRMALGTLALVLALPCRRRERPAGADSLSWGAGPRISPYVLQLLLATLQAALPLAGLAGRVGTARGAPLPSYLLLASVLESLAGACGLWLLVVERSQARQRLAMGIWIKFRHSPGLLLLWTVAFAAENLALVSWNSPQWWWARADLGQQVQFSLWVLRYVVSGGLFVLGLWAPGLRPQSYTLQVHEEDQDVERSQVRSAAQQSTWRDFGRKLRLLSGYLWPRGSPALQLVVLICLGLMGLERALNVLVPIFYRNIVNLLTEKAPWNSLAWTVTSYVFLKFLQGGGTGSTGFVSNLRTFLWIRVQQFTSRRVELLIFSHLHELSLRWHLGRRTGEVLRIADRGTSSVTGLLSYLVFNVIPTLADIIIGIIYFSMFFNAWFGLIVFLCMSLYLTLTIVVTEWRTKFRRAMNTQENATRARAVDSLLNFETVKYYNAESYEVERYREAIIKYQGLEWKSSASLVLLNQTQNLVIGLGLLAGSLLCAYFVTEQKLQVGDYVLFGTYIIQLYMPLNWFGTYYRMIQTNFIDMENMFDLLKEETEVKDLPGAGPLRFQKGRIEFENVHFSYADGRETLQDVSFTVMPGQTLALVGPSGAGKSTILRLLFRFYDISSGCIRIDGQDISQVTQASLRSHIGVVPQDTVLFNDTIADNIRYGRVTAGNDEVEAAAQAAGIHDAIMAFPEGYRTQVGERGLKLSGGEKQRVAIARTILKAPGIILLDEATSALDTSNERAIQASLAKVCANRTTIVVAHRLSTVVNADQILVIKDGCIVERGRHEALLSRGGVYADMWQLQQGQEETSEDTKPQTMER
TbMetRS inhib: T. brucei MetRS inhibitors, primary screen, biochemical, luminescence. methionyl-tRNA synthetase (Trypanosoma brucei brucei). purified T. brucei MetRS, ATP depletion, Kinase-Glo luminescence. inhibition, % at 11.9 µM. actives 0.4% (n = 360,000). AID 624268, 2012;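 active means inhibition above a per-plate cutoff of the control wells' mean inhibition plus 3 SD, cut at about 5.5% in these data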
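Material – parasite MetRS enzyme · Medium – HEPES-MgCl2-KCl buffer plus DTT, spermine, BSA, pyrophosphatase · Reagent – ATP, methionine and E. coli bulk tRNA substrates · Times – 15 min enzyme-compound preincubation, 2 h reaction, 10 min detection, 25 °C · Measured by – luminescence of leftover ATP · Evaluation – percent inhibition relative to median high and low control wells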
Granule exo inh: LAMP-1 surface exposure blockers, TALL-104 cells – cell-based, flow cytometry, MLPCN library, primary screen. inhibition, % at 10 µM. actives 0.66% (n = 360,000). TALL-104 LAMP-1 surface exposure; cells stimulated with thapsigargin and PMA;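 active means inhibition above about 55%, limit read from the data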
hiPSC survival: enhancers of single-cell hiPSC survival, primary screen, ATPlite luminescence | 100% = ROCK inhibitor wells, 0% = DMSO | survival enhancement, % at 20 µM | actives 0.044% (n = 360,000); in the data active means survival enhancement above about 18%;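 further: cells exposed to compounds for 16 hours before the ATP read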
MC4R antagonist: MC4R antagonists of cAMP signaling, primary screen, cell-based, TR-FRET, antagonist arm of biased-ligand search. AID 540295, 2011. inhibition, % at 6.5 µM. MC4R-expressing cells, MTII-stimulated cAMP, LANCE TR-FRET. actives 0.48% (n = 360,000). Melanocortin receptor 4 (Homo sapiens), P32245;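 active means inhibition above its plate's cutoff, the mean of tested wells on that plate plus 3 SD, cut at about 29% in these data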
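System: U2OS cells stably expressing human melanocortin 4 receptor (MC4R). Reagent: Melanotan II challenge after compound preincubation. Doses: 6.5 µM. Times: 30-min compound, 1-h challenge, 1-h detection, room temperature. Measured by: TR-FRET with Eu-cAMP and labeled anti-cAMP, 671 nm. Replicates: singlicate.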
MC4R barr conf: MC4R beta-arrestin agonists, retest, confirmation, cell-based, luminescence, U2OS; actives 31% (n = 2,400); AID 602192, 2012; U2OS MC4R beta-arrestin recruitment; scaled DMSO 0%, Melanotan II 100%; activation, % at 8.9 µM; shares compounds with MC4R ag barr;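 active means mean activation across replicates above the hit cutoff set in the earlier primary screen, cut at about 8% in these data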
MOR-DOR barr ag: agonists of MOR-DOR heterodimerization, counter-screen for MC4R biased agonist project, cell-based, luminescence | actives 5.8% (n = 2,400) | AID 602194, 2012 | U2OS PathHunter beta-arrestin, beta-gal luminescence; percent of deltorphin B response, DMSO zero | shares compounds with MC4R ag barr | activation, % at 9.2 µM;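 active means mean activation across replicates exceeds the hit threshold derived in the earlier primary screen, cut at about 18% in these data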
Each line names hits and unclear results; the compound was inactive in the other large screens (follow-up assays come after a bar, where shown).

S=c1[nH]nc(-c2cc(-c3ccccc3)n[nH]2)n1/N=C/c1ccc(Br)s1	MC4R ag barr 33 | MC4R barr conf inactive | MOR-DOR barr ag inactive
COCCNc1nnc(SC(C)C(=O)Nc2ccc(-c3nc4ccc(C)cc4s3)cc2)s1 (stereo unspecified)	MC4R ag barr 15 | MC4R barr conf inactive | MOR-DOR barr ag inactive
S=C(Nc1cc(Cl)cc(Cl)c1)NC1CCN(Cc2ccccc2)CC1	MC4R ag barr 13 | MC4R barr conf inactive | MOR-DOR barr ag 22
CCOC(=O)c1nn(-c2cccc(OC)c2)c2nc(CC)c(C#N)c(=O)n12	MC4R ag barr 11 | MC4R barr conf inactive | MOR-DOR barr ag inactive
C/C(=N\Nc1ccc(S(=O)(=O)N2CCCCC2)cn1)c1ccc(O)cc1	none
CN(C)CCCN(C(=O)c1cc(-c2cccs2)nc2ccccc12)c1nc2c(F)cccc2s1	none
CC1CCc2nc(NC(=O)CSc3nc4ccccc4o3)sc2C1 (stereo unspecified)	MC4R ag barr 14 | MC4R barr conf inactive | MOR-DOR barr ag inactive
CC(=O)c1nn(-c2ccccc2)cc1C(=O)c1ccc(C)cc1	none
CN(C(=O)c1ccccc1C(=O)OCC(=O)Nc1cccc(Br)c1)c1ccccc1	none
CCC/C=C/c1ccc(CN2C(C(C)C)C(=O)N(Cc3cn(CC4CCCCC4)nn3)CCS2(=O)=O)cc1 (stereo unspecified)	none
COc1cc(C)ccc1OCc1cc(C(=O)N2CCN(C)C[C@@H]2c2ccccc2)no1	none
COc1ccc(N2CCN(c3cc(C)c4ccccc4n3)CC2)cc1	MC4R ag barr 16 | MC4R barr conf inactive | MOR-DOR barr ag inactive
Nc1cc(=O)[nH]c(SCC(=O)Nc2cc(S(=O)(=O)N3CCCCC3)ccc2Cl)n1	none
Cc1ccc(-c2nn(-c3ccccc3)cc2/C=N/n2c(-c3ccncc3)n[nH]c2=S)cc1	none
S=c1[nH]nc(-c2cc(-c3ccccc3)n[nH]2)n1/N=C/c1c(Cl)cccc1Cl	none
O=C(CSc1c(Cl)cccc1Cl)NC1CCCc2ccccc21 (stereo unspecified)	MC4R ag barr 31 | MC4R barr conf inactive | MOR-DOR barr ag inactive
O=C(OCc1cc(=O)n2c(n1)sc1ccccc12)c1ccc(O)cc1O	MC4R ag barr 17 | MC4R barr conf inactive | MOR-DOR barr ag inactive
COc1ccc(/C=C2\SC(=S)N(CCC(=O)Nc3cccc(O)c3)C2=O)cc1	MC4R ag barr 21 | MC4R barr conf inactive | MOR-DOR barr ag inactive
COc1ccc(Nc2oc(-c3ccc(Cl)cc3)nc2C#N)cc1	MC4R ag barr 18 | MC4R barr conf inactive | MOR-DOR barr ag inactive
COC(=O)COc1ccc2oc(=O)cc(-c3cc4ccccc4o3)c2c1	MC4R ag barr 16 | MC4R barr conf inactive | MOR-DOR barr ag inactive
CC(NC(=O)Cc1ccccc1)C(=O)O (stereo unspecified)	none
CCc1ccc(OCc2nnc(SCC(=O)N3CCN(c4ccccc4)CC3)o2)cc1	MC4R ag barr 17 | MC4R barr conf inactive | MOR-DOR barr ag 20
Cc1cc(C)c(C#N)c(SCC(=O)Nc2c(C)n(C)n(-c3ccccc3)c2=O)n1	none

Screening data deposited in PubChem BioAssay by several laboratories.
